Data taken from ChEMBL document CHEMBL1152649, “Synthesis, cytotoxicity and human telomerase inhibition activities of a series of 1,2-heteroannelated anthraquinones and anthra[1,2-d]imidazole-6,11-dione homologues” (2009).
Active and inactive are the calls of the source. The calls are words filed in the database; no cut-off is given here.

Experiments:
[1] = Cytotoxicity against human H1299 cells at 1 uM after 48 hrs by MTT assay; type: functional; settings: NCI-H1299, 48 h
In short: (§1)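 H1299 non-small cell lung cancer cells were grown in RPMI 1640 with 10% FBS, penicillin and streptomycin at 37 °C under 5% CO2. About 2 × 10³ cells per well were seeded and left 24 h. Compounds were dissolved fresh in DMSO, diluted into complete medium and applied for 48 h. MTT was then added for 4 h at 37 °C, followed by lysis buffer (20% SDS, 50% DMF) for 16 h, and absorbance was read at 550 nm.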

[2] = Cytotoxicity against human H1299 cells at 10 uM after 48 hrs by MTT assay; type: functional; settings: NCI-H1299, 48 h; in short: as §1
[3] = Cytotoxicity against human H1299 cells at 100 uM after 48 hrs by MTT assay; type: functional; settings: NCI-H1299, 48 h; in short: as §1
[4] = molecular target: Telomerase reverse transcriptase (Homo sapiens) (UniProt O14746); assay: Inhibition of telomerase in human H1299 cells up to 100 uM by TRAP assay; type: cell-based
Sequence of Telomerase reverse transcriptase (Homo sapiens) (O14746 whole entry): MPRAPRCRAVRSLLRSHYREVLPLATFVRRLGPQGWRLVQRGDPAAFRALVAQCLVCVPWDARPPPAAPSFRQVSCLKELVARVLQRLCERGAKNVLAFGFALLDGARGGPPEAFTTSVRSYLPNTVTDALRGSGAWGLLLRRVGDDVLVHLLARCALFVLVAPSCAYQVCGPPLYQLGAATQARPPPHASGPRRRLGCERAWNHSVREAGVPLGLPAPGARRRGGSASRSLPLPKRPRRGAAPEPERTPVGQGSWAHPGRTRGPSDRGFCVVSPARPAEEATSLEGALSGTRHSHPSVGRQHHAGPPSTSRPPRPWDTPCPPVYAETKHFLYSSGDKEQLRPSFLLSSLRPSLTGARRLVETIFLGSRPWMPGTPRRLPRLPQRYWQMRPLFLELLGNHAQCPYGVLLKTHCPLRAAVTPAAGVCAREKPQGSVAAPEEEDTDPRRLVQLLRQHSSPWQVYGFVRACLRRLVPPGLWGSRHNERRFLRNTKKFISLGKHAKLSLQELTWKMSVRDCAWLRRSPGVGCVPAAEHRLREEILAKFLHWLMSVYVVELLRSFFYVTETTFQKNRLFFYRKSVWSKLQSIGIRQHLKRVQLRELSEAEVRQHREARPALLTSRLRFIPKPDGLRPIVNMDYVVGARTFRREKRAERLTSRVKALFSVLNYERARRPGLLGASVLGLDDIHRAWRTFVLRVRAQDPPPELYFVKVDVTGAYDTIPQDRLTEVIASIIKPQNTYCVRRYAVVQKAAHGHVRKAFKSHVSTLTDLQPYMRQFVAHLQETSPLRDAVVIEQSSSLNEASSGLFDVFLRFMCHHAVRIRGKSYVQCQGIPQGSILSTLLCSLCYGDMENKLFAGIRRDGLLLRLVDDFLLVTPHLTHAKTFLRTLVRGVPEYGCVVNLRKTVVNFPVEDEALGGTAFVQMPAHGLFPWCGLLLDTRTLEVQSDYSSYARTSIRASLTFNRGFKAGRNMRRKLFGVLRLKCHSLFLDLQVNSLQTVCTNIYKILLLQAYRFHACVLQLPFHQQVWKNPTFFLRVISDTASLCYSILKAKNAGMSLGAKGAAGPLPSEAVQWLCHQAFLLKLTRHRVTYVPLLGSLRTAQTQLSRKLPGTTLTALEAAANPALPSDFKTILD
In short: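 PCR-based telomeric repeat amplification protocol (TRAP). The telomerase source was total lysate of H1299 lung cancer cells, with protein measured against BSA standards. Controls were extract without inhibitor and RNase A-treated extract.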

A549 = assay: Antiproliferative activity against human A549 cells assessed as cell growth at 10 uM; type: functional; settings: read-out: Activity
In short: (§2)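 NCI 60 cell line panel, single-dose screen (10^-5 M) run by the developmental therapeutics program protocol. Results are given as growth percent of treated cells relative to untreated control cells for each line.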

EKVX = assay: Antiproliferative activity against human EKVX cells assessed as cell growth at 10 uM; type: functional; settings: read-out: Activity; in short: as §2
HOP-62 = assay: Antiproliferative activity against human HOP62 cells assessed as cell growth at 10 uM; type: functional; settings: read-out: Activity; in short: as §2
[5] = Antiproliferative activity against human Hs 578T cells assessed as cell growth at 10 uM; type: functional; settings: read-out: Activity; in short: as §2
MCF7 = assay: Antiproliferative activity against human MCF7 cells assessed as cell growth at 10 uM; type: functional; settings: read-out: Activity; in short: as §2
NCI/ADR-RES = assay: Antiproliferative activity against human NCI/ADR-RES cells assessed as cell growth at 10 uM; type: functional; settings: read-out: Activity; in short: as §2
T47D = assay: Antiproliferative activity against human T47D cells assessed as cell growth at 10 uM; type: functional; settings: read-out: Activity
In short: (§3)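 NCI 60 cell line panel, single dose (10^-5 M), run per the Developmental Therapeutics Program protocol (one dose mean graph). Each result is the growth percentage of treated cells relative to untreated control cells.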

OVCAR-3 = assay: Antiproliferative activity against human OVCAR-3 cells assessed as cell growth at 10 uM; type: functional; settings: read-out: Activity; in short: as §2
OVCAR-5 = assay: Antiproliferative activity against human OVCAR5 cells assessed as cell growth at 10 uM; type: functional; settings: read-out: Activity; in short: as §2
OVCAR-8 = assay: Antiproliferative activity against human OVCAR8 cells assessed as cell growth at 10 uM; type: functional; settings: read-out: Activity; in short: as §2
SK-OV-3 = assay: Antiproliferative activity against human SKOV3 cells assessed as cell growth at 10 uM; type: functional; settings: read-out: Activity; in short: as §2
CCRF-CEM = assay: Antiproliferative activity against human CCRF-CEM cells assessed as cell growth at 10 uM; type: functional; settings: read-out: Activity; in short: as §2
HL-60(TB) = assay: Antiproliferative activity against human HL-60(TB) cells assessed as cell growth at 10 uM; type: functional; settings: read-out: Activity
In short: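 NCI Developmental Therapeutics Program 60-cell-line one-dose screen at 10^-5 M. Readout is growth percentage of treated cells relative to untreated control cells.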

K562 = assay: Antiproliferative activity against human K562 cells assessed as cell growth at 10 uM; type: functional; settings: read-out: Activity; in short: as §2
[6] = Antiproliferative activity against human RPMI8266 cells assessed as cell growth at 10 uM; type: functional; settings: read-out: Activity; in short: as §2
SR = assay: Antiproliferative activity against human SR cells assessed as cell growth at 10 uM; type: functional; settings: read-out: Activity; in short: as §3
786-0 = assay: Antiproliferative activity against human 786-0 cells assessed as cell growth at 10 uM; type: functional; settings: read-out: Activity; in short: as §2
A498 = assay: Antiproliferative activity against human A498 cells assessed as cell growth at 10 uM; type: functional; settings: read-out: Activity; in short: as §2
SN12C = assay: Antiproliferative activity against human SN12C cells assessed as cell growth at 10 uM; type: functional; settings: read-out: Activity; in short: as §2
TK-10 = assay: Antiproliferative activity against human TK10 cells assessed as cell growth at 10 uM; type: functional; settings: read-out: Activity; in short: as §3
M14 = assay: Antiproliferative activity against human M14 cells assessed as cell growth at 10 uM; type: functional; settings: read-out: Activity; in short: as §2
Malme-3M = assay: Antiproliferative activity against human MALME-3M cells assessed as cell growth at 10 uM; type: functional; settings: read-out: Activity; in short: as §2
SK-MEL-2 = assay: Antiproliferative activity against human SK-MEL-2 cells assessed as cell growth at 10 uM; type: functional; settings: read-out: Activity; in short: as §2
SK-MEL-28 = assay: Antiproliferative activity against human SK-MEL-28 cells assessed as cell growth at 10 uM; type: functional; settings: read-out: Activity; in short: as §2
SK-MEL-5 = assay: Antiproliferative activity against human SK-MEL-5 cells assessed as cell growth at 10 uM; type: functional; settings: read-out: Activity; in short: as §2
DU-145 = assay: Antiproliferative activity against human DU145 cells assessed as cell growth at 10 uM; type: functional; settings: read-out: Activity; in short: as §2
PC-3 = assay: Antiproliferative activity against human PC3 cells assessed as cell growth at 10 uM; type: functional; settings: read-out: Activity; in short: as §2
SF-295 = assay: Antiproliferative activity against human SF295 cells assessed as cell growth at 10 uM; type: functional; settings: read-out: Activity; in short: as §2
SNB-19 = assay: Antiproliferative activity against human SNB19 cells assessed as cell growth at 10 uM; type: functional; settings: read-out: Activity; in short: as §2
U-251 = assay: Antiproliferative activity against human U251 cells assessed as cell growth at 10 uM; type: functional; settings: read-out: Activity; in short: as §3
HOP-92 = assay: Antiproliferative activity against human HOP92 cells assessed as cell growth at 10 uM; type: functional; settings: read-out: Activity; in short: as §2
NCI-H226 = assay: Antiproliferative activity against human NCI-H226 cells assessed as cell growth at 10 uM; type: functional; settings: read-out: Activity; in short: as §2
NCI-H23 = assay: Antiproliferative activity against human NCI-H23 cells assessed as cell growth at 10 uM; type: functional; settings: read-out: Activity; in short: as §2
NCI-H322M = assay: Antiproliferative activity against human NCI-H322M cells assessed as cell growth at 10 uM; type: functional; settings: read-out: Activity; in short: as §2
NCI-H460 = assay: Antiproliferative activity against human NCI-H460 cells assessed as cell growth at 10 uM; type: functional; settings: read-out: Activity; in short: as §2
COLO 205 = assay: Antiproliferative activity against human COLO205 cells assessed as cell growth at 10 uM; type: functional; settings: read-out: Activity; in short: as §2
HCC 2998 = assay: Antiproliferative activity against human HCC2998 cells assessed as cell growth at 10 uM; type: functional; settings: read-out: Activity; in short: as §2
HT-29 = assay: Antiproliferative activity against human HT-29 cells assessed as cell growth at 10 uM; type: functional; settings: read-out: Activity; in short: as §2
[7] = molecular target: Telomerase reverse transcriptase (Homo sapiens) (UniProt O14746); assay: Inhibition of TERT in human H1299 cells assessed as residual transcriptional activity at 1 uM after 24 hrs by SEAP reporter gene assay; values are per cent of control
[8] = molecular target: Telomerase reverse transcriptase (Homo sapiens) (UniProt O14746); assay: Inhibition of TERT in human H1299 cells assessed as residual transcriptional activity at 100 uM after 24 hrs by SEAP reporter gene assay; values are per cent of control

Structure (SMILES): Cc1ccc(-c2nc3ccc4c(c3[nH]2)C(=O)c2ccccc2C4=O)cc1
- viability at 1 µM [1]: 75%
- viability at 10 µM [2]: 72%
- viability at 100 µM [3]: 16%
- inhibition [4]: inactive
- growth at 10 µM (A549): 55.7%
- growth at 10 µM (EKVX): 91.2%
- growth at 10 µM (HOP-62): 110%
- growth at 10 µM [5]: 138%
- growth at 10 µM (MCF7): 41.9%
- growth at 10 µM (NCI/ADR-RES): 104%
- growth at 10 µM (T47D): 76%
- growth at 10 µM (OVCAR-3): 96.1%
- growth at 10 µM (OVCAR-5): 106%
- growth at 10 µM (OVCAR-8): 96.4%
- growth at 10 µM (SK-OV-3): 84.5%
- growth at 10 µM (CCRF-CEM): 101%
- growth at 10 µM (HL-60(TB)): 125%
- growth at 10 µM (K562): 102%
- growth at 10 µM [6]: 91.5%
- growth at 10 µM (SR): 114%
- growth at 10 µM (786-0): 113%
- growth at 10 µM (A498): 176%
- growth at 10 µM (SN12C): 103%
- growth at 10 µM (TK-10): 154%
- growth at 10 µM (M14): 106%
- growth at 10 µM (Malme-3M): 97.6%
- growth at 10 µM (SK-MEL-2): 79.6%
- growth at 10 µM (SK-MEL-28): 154%
- growth at 10 µM (SK-MEL-5): 88%
- growth at 10 µM (DU-145): 98.8%
- growth at 10 µM (PC-3): 87.6%
- growth at 10 µM (SF-295): 94.2%
- growth at 10 µM (SNB-19): 97.8%
- growth at 10 µM (U-251): 104%
- growth at 10 µM (HOP-92): 77.3%
- growth at 10 µM (NCI-H226): 101%
- growth at 10 µM (NCI-H23): 98.8%
- growth at 10 µM (NCI-H322M): 84.6%
- growth at 10 µM (NCI-H460): 93.6%
- growth at 10 µM (COLO 205): 108%
- growth at 10 µM (HCC 2998): 104%
- growth at 10 µM (HT-29): 106%
- residual activity [7]: 86%
- residual activity [8]: 29%

Structure (SMILES): O=C1c2ccccc2C(=O)c2c1ccc1nc(-c3ccccc3)[nH]c21
- viability at 1 µM [1]: 79%
- viability at 10 µM [2]: 72%
- viability at 100 µM [3]: 34%
- inhibition [4]: inactive
- growth at 10 µM (A549): 79%
- growth at 10 µM (EKVX): 77.1%
- growth at 10 µM (HOP-62): 109%
- growth at 10 µM [5]: 30.4%
- growth at 10 µM (MCF7): 51.8%
- growth at 10 µM (NCI/ADR-RES): 90.2%
- growth at 10 µM (T47D): 65.1%
- growth at 10 µM (OVCAR-3): 69.2%
- growth at 10 µM (OVCAR-5): 109%
- growth at 10 µM (OVCAR-8): 91%
- growth at 10 µM (SK-OV-3): 115%
- growth at 10 µM (CCRF-CEM): 86.3%
- growth at 10 µM (HL-60(TB)): 99%
- growth at 10 µM (K562): 76%
- growth at 10 µM [6]: 61.1%
- growth at 10 µM (SR): 95.5%
- growth at 10 µM (786-0): 111%
- growth at 10 µM (A498): 77%
- growth at 10 µM (SN12C): 87.5%
- growth at 10 µM (TK-10): 82%
- growth at 10 µM (M14): 101%
- growth at 10 µM (Malme-3M): 74.5%
- growth at 10 µM (SK-MEL-2): 62.6%
- growth at 10 µM (SK-MEL-28): 60.4%
- growth at 10 µM (SK-MEL-5): 65.2%
- growth at 10 µM (DU-145): 84.3%
- growth at 10 µM (PC-3): 52.5%
- growth at 10 µM (SF-295): 73.6%
- growth at 10 µM (SNB-19): 102%
- growth at 10 µM (U-251): 97.1%
- growth at 10 µM (HOP-92): 50.7%
- growth at 10 µM (NCI-H226): 80.5%
- growth at 10 µM (NCI-H23): 91.7%
- growth at 10 µM (NCI-H322M): 77.4%
- growth at 10 µM (NCI-H460): 86.2%
- growth at 10 µM (COLO 205): 92%
- growth at 10 µM (HCC 2998): 105%
- growth at 10 µM (HT-29): 83.2%
- residual activity [7]: 81%
- residual activity [8]: 10%
